Laboratory results as given in ChEMBL document CHEMBL1781959, “Synthesis and in vitro antitumor activity of substituted quinazoline and quinoxaline derivatives: search for anticancer agent” (Eur J Med Chem, 2011).

Assays:
Format in all cases: functional
ACHN = assay: Anticancer activity against human ACHN cells assessed as cell growth promotion at 10^-5 M after 48 hrs by SRB assay relative to control
[1] = Anticancer activity against human Hs 578T cells assessed as cell growth promotion at 10^-5 M after 48 hrs by SRB assay relative to control
PC-3 = assay: Anticancer activity against human PC3 cells assessed as cell growth promotion at 10^-5 M after 48 hrs by SRB assay relative to control
MDA-MB-435 = assay: Anticancer activity against human MDA-MB-435 cells assessed as cell growth promotion at 10^-5 M after 48 hrs by SRB assay relative to control
U-251 = assay: Anticancer activity against human U251 cells assessed as cell growth promotion at 10^-5 M after 48 hrs by SRB assay relative to control
SK-OV-3 = assay: Anticancer activity against human SKOV3 cells assessed as cell growth promotion at 10^-5 M after 48 hrs by SRB assay relative to control
HL-60(TB) = assay: Anticancer activity against human HL-60(TB) cells assessed as cell growth promotion at 10^-5 M after 48 hrs by SRB assay relative to control
Summary of the method: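 NCI-60 single-dose screen: compound at 10^-5 M, 48 h at 37 °C, 5% CO2; cells grown in RPMI 1640 with 5% FBS and 2 mM L-glutamine, pre-incubated 24 h before dosing. Adherent cells fixed with cold TCA; endpoint is sulforhodamine B protein staining. Percent growth of treated cells is reported relative to untreated control.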

OVCAR-3 = assay: Anticancer activity against human OVCAR3 cells assessed as cell growth promotion at 10^-5 M after 48 hrs by SRB assay relative to control
MOLT-4 = assay: Anticancer activity against human MOLT4 cells assessed as cell growth promotion at 10^-5 M after 48 hrs by SRB assay relative to control
SW-620 = assay: Anticancer activity against human SW620 cells assessed as cell growth promotion at 10^-5 M after 48 hrs by SRB assay relative to control
SR = assay: Anticancer activity against human SR cells assessed as cell growth promotion at 10^-5 M after 48 hrs by SRB assay relative to control
EKVX = assay: Anticancer activity against human EKVX cells assessed as cell growth promotion at 10^-5 M after 48 hrs by SRB assay relative to control
SN12C = assay: Anticancer activity against human SN12C cells assessed as cell growth promotion at 10^-5 M after 48 hrs by SRB assay relative to control
NCI-H23 = assay: Anticancer activity against human NCI-H23 cells assessed as cell growth promotion at 10^-5 M after 48 hrs by SRB assay relative to control
NCI/ADR-RES = assay: Anticancer activity against human NCI/ADR-RES cells assessed as cell growth promotion at 10^-5 M after 48 hrs by SRB assay relative to control
COLO 205 = assay: Anticancer activity against human COLO205 cells assessed as cell growth promotion at 10^-5 M after 48 hrs by SRB assay relative to control
786-0 = assay: Anticancer activity against human 786-0 cells assessed as cell growth promotion at 10^-5 M after 48 hrs by SRB assay relative to control
LOX IMVI = assay: Anticancer activity against human LOXIMVI cells assessed as cell growth promotion at 10^-5 M after 48 hrs by SRB assay relative to control
HT-29 = assay: Anticancer activity against human HT-29 cells assessed as cell growth promotion at 10^-5 M after 48 hrs by SRB assay relative to control
TK-10 = assay: Anticancer activity against human TK10 cells assessed as cell growth promotion at 10^-5 M after 48 hrs by SRB assay relative to control
SK-MEL-5 = assay: Anticancer activity against human SK-MEL-5 cells assessed as cell growth promotion at 10^-5 M after 48 hrs by SRB assay relative to control
KM12 = assay: Anticancer activity against human KM12 cells assessed as cell growth promotion at 10^-5 M after 48 hrs by SRB assay relative to control
DU-145 = assay: Anticancer activity against human DU145 cells assessed as cell growth promotion at 10^-5 M after 48 hrs by SRB assay relative to control
SF-539 = assay: Anticancer activity against human SF539 cells assessed as cell growth promotion at 10^-5 M after 48 hrs by SRB assay relative to control
[2] = Anticancer activity against human […] cells assessed as cell growth promotion at 10^-5 M after 48 hrs by SRB assay relative to control
CAKI-1 = assay: Anticancer activity against human Caki1 cells assessed as cell growth promotion at 10^-5 M after 48 hrs by SRB assay relative to control
UACC-257 = assay: Anticancer activity against human UACC257 cells assessed as cell growth promotion at 10^-5 M after 48 hrs by SRB assay relative to control
UACC-62 = assay: Anticancer activity against human UACC62 cells assessed as cell growth promotion at 10^-5 M after 48 hrs by SRB assay relative to control
IGROV-1 = assay: Anticancer activity against human IGROV1 cells assessed as cell growth promotion at 10^-5 M after 48 hrs by SRB assay relative to control
SF-268 = assay: Anticancer activity against human SF268 cells assessed as cell growth promotion at 10^-5 M after 48 hrs by SRB assay relative to control
RXF 393 = assay: Anticancer activity against human RXF393 cells assessed as cell growth promotion at 10^-5 M after 48 hrs by SRB assay relative to control
SF-295 = assay: Anticancer activity against human SF295 cells assessed as cell growth promotion at 10^-5 M after 48 hrs by SRB assay relative to control
OVCAR-5 = assay: Anticancer activity against human OVCAR5 cells assessed as cell growth promotion at 10^-5 M after 48 hrs by SRB assay relative to control
MCF7 = assay: Anticancer activity against human MCF7 cells assessed as cell growth promotion at 10^-5 M after 48 hrs by SRB assay relative to control
HCT-15 = assay: Anticancer activity against human HCT15 cells assessed as cell growth promotion at 10^-5 M after 48 hrs by SRB assay relative to control
T47D = assay: Anticancer activity against human T47D cells assessed as cell growth promotion at 10^-5 M after 48 hrs by SRB assay relative to control
SK-MEL-28 = assay: Anticancer activity against human SK-MEL-28 cells assessed as cell growth promotion at 10^-5 M after 48 hrs by SRB assay relative to control
HCC 2998 = assay: Anticancer activity against human HCC2998 cells assessed as cell growth promotion at 10^-5 M after 48 hrs by SRB assay relative to control
A498 = assay: Anticancer activity against human A498 cells assessed as cell growth promotion at 10^-5 M after 48 hrs by SRB assay relative to control

| Compound | Activity (ACHN) | Activity [1] | Activity (PC-3) | Activity (MDA-MB-435) | Activity (U-251) | Activity (HL-60(TB)) | Activity (OVCAR-3) | Activity (MOLT-4) | Activity (SW-620) | Activity (SR) | Activity (EKVX) | Activity (SN12C) | Activity (NCI-H23) | Activity (NCI/ADR-RES) | Activity (COLO 205) | Activity (786-0) | Activity (LOX IMVI) | Activity (HT-29) | Activity (TK-10) | Activity (SK-MEL-5) | further results |
| --- | --- | --- | --- | --- | --- | --- | --- | --- | --- | --- | --- | --- | --- | --- | --- | --- | --- | --- | --- | --- | --- |
| O=C(Nc1ccccc1C(=O)Nc1ccc(/C=C/c2ccc(Cl)cc2)cc1)c1ccccc1 | 82.68% | 67.95% | 65.2% | 82.15% | 60.68% | 94.11% | 86.93% | 59.17% | 99.16% | 81.19% | 86.68% | 79.73% | 73.51% | 95.06% | 124% | 75.14% | 74.93% | 89.94% | 123% | 82.15% | Activity (SK-OV-3): 95.35%; Activity (KM12): 64.38%; Activity (DU-145): 107%; Activity (SF-539): 91.8%; Activity [2]: 56.24%; Activity (CAKI-1): 90.6%; Activity (UACC-257): 94.73%; Activity (UACC-62): 79.67%; Activity (IGROV-1): 89.85%; Activity (SF-268): 82.84%; Activity (RXF 393): 82.15%; Activity (SF-295): 52.07%; Activity (OVCAR-5): 123%; Activity (MCF7): 82.72%; Activity (HCT-15): 65.81%; Activity (T47D): 82.14%; Activity (SK-MEL-28): 101%; Activity (HCC 2998): 78.38% |
| CN(C)c1ccc(/C=C/c2nc3ccccc3nc2SCc2nc3ccccc3[nH]2)cc1 | 103% | 119% | 119% | 102% | 102% | 87.19% | 107% | 84.64% | 102% | 79.22% | 92.96% | 100% | 102% | 106% | 110% | 90.32% | 103% | 101% | 113% | 97.96% | Activity (A498): 88.48%; Activity (KM12): 104%; Activity (DU-145): 95.35%; Activity (SF-539): 85.81%; Activity [2]: 100%; Activity (CAKI-1): 107%; Activity (UACC-257): 102%; Activity (UACC-62): 84.34%; Activity (IGROV-1): 116%; Activity (SF-268): 107%; Activity (RXF 393): 99.96%; Activity (SF-295): 104%; Activity (OVCAR-5): 102%; Activity (MCF7): 77.51%; Activity (HCT-15): 93.83%; Activity (SK-MEL-28): 124%; Activity (HCC 2998): 90.32% |
| Oc1ccccc1/C=C/c1nc2ccccc2nc1SCc1nc2ccccc2[nH]1 | 69.99% | 48.8% | 63.9% | 81.04% | 83.34% | 26.78% | 81.53% | 57.51% | 93.22% | 44.46% | 60.4% | 78.21% | 76.93% | 82.43% | 96.37% | 89.92% | 78.17% | 83.56% | 43.48% | 68.43% | Activity (A498): 92.56%; Activity (KM12): 77.92%; Activity (DU-145): 76.88%; Activity (SF-539): 97.28%; Activity [2]: 63.38%; Activity (CAKI-1): 56.68%; Activity (UACC-257): 81.1%; Activity (UACC-62): 58.04%; Activity (IGROV-1): 59.92%; Activity (SF-268): 81.66%; Activity (RXF 393): 87.29%; Activity (SF-295): 93.22%; Activity (OVCAR-5): 86.09%; Activity (MCF7): 51.8%; Activity (HCT-15): 74.29%; Activity (SK-MEL-28): 95.95%; Activity (HCC 2998): 102% |
| Oc1ccc(/C=C/c2nc3ccccc3nc2SCc2nc3ccccc3[nH]2)cc1 | 93.62% | 110% | 96.98% | 96.11% | 95.56% | 84.38% | 102% | 75.47% | 95.64% | 99.18% | 92.68% | 94.78% | 102% | 100% | 119% | 94.31% | 95.29% | 86.49% | 107% | 95.26% | Activity (A498): 88.72%; Activity (KM12): 98.91%; Activity (DU-145): 97.51%; Activity (SF-539): 111%; Activity [2]: 85.51%; Activity (CAKI-1): 76.71%; Activity (UACC-257): 117%; Activity (UACC-62): 96.99%; Activity (IGROV-1): 71.03%; Activity (SF-268): 91.53%; Activity (RXF 393): 106%; Activity (SF-295): 82.46%; Activity (OVCAR-5): 102%; Activity (MCF7): 89.91%; Activity (HCT-15): 96.67%; Activity (SK-MEL-28): 102%; Activity (HCC 2998): 123% |
| N#Cc1ccc(/C=C/c2nc3ccccc3nc2SCc2nc3ccccc3[nH]2)cc1 | 100% | 107% | 103% | 109% | 107% | 94.7% | 110% | 88.59% | 98.13% | 97.73% | 99.04% | 94.09% | 105% | 103% | 105% | 90.69% | 100% | 89.43% | 86.49% | 101% | Activity (A498): 105%; Activity (KM12): 104%; Activity (DU-145): 103%; Activity (SF-539): 125%; Activity [2]: 102%; Activity (CAKI-1): 111%; Activity (UACC-257): 113%; Activity (UACC-62): 100%; Activity (IGROV-1): 103%; Activity (SF-268): 109%; Activity (RXF 393): 107%; Activity (SF-295): 127%; Activity (OVCAR-5): 104%; Activity (MCF7): 101%; Activity (HCT-15): 114%; Activity (SK-MEL-28): 88.08% |
